Assays:
Assay type in all cases: functional
HCT-116 = assay: Cytotoxicity against human HCT116 cells assessed as cell growth at 10 uM; conditions: read-out: Activity
How it was run: (§1)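 Single-dose NCI-60 screen at 10 µM. Cells were grown in RPMI 1640 with 5% FBS and 2 mM L-glutamine, then treated for 48 h at 37 °C. Protein was measured by SRB staining with absorbance at 515 nm. Percentage growth was recorded, and inhibition percentage was calculated as 100 minus growth percentage.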

OVCAR-4 = assay: Cytotoxicity against human OVCAR4 cells assessed as cell growth at 10 uM; conditions: read-out: Activity
How it was run: (§2)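 NCI-60 screen: cells grown in RPMI 1640 with 5% FBS and 2 mM L-glutamine, plated at 5000–40,000 cells/well according to doubling time, and preincubated 24 h at 37 °C, 5% CO2. The single 10 µM dose (DMSO stock) was added, then incubated 48 h. Cells were TCA-fixed and stained with 0.4% SRB, read at 515 nm, and growth % calculated against time-zero and control plates.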

U-251 = assay: Cytotoxicity against human U251 cells assessed as cell growth at 10 uM; conditions: read-out: Activity; how it was run: as §2
OVCAR-5 = assay: Cytotoxicity against human OVCAR5 cells assessed as cell growth at 10 uM; conditions: read-out: Activity; how it was run: as §2
NCI-H460 = assay: Cytotoxicity against human NCI-H460 cells assessed as cell growth at 10 uM; conditions: read-out: Activity; how it was run: as §2
BT-549 = assay: Cytotoxicity against human BT549 cells assessed as cell growth at 10 uM; conditions: read-out: Activity; how it was run: as §1
MDA-MB-468 = assay: Cytotoxicity against human MDA-MB-468 cells assessed as cell growth at 10 uM; conditions: read-out: Activity; how it was run: as §2
OVCAR-8 = assay: Cytotoxicity against human OVCAR8 cells assessed as cell growth at 10 uM; conditions: read-out: Activity; how it was run: as §2
SF-539 = assay: Cytotoxicity against human SF539 cells assessed as cell growth at 10 uM; conditions: read-out: Activity; how it was run: as §2
KM12 = assay: Cytotoxicity against human KM12 cells assessed as cell growth at 10 uM; conditions: read-out: Activity; how it was run: as §2
CAKI-1 = assay: Cytotoxicity against human Caki1 cells assessed as cell growth at 10 uM; conditions: read-out: Activity; how it was run: as §1
TK-10 = assay: Cytotoxicity against human TK10 cells assessed as cell growth at 10 uM; conditions: read-out: Activity; how it was run: as §2
MDA-MB-435 = assay: Cytotoxicity against human MDA-MB-435 cells assessed as cell growth at 10 uM; conditions: read-out: Activity; how it was run: as §2
OVCAR-3 = assay: Cytotoxicity against human OVCAR-3 cells assessed as cell growth at 10 uM; conditions: read-out: Activity; how it was run: as §2
HOP-92 = assay: Cytotoxicity against human HOP92 cells assessed as cell growth at 10 uM; conditions: read-out: Activity; how it was run: as §1
LOX IMVI = assay: Cytotoxicity against human LOXIMVI cells assessed as cell growth at 10 uM; conditions: read-out: Activity; how it was run: as §2
EKVX = assay: Cytotoxicity against human EKVX cells assessed as cell growth at 10 uM; conditions: read-out: Activity; how it was run: as §1
MOLT-4 = assay: Cytotoxicity against human MOLT4 cells assessed as cell growth at 10 uM; conditions: read-out: Activity; how it was run: as §2
SW-620 = assay: Cytotoxicity against human SW620 cells assessed as cell growth at 10 uM; conditions: read-out: Activity; how it was run: as §2
SNB-75 = assay: Cytotoxicity against human SNB75 cells assessed as cell growth at 10 uM; conditions: read-out: Activity; how it was run: as §2
SK-MEL-28 = assay: Cytotoxicity against human SK-MEL-28 cells assessed as cell growth at 10 uM; conditions: read-out: Activity; how it was run: as §2
SF-268 = assay: Cytotoxicity against human SF268 cells assessed as cell growth at 10 uM; conditions: read-out: Activity; how it was run: as §2
[1] = Growth inhibition of human NCI60 cells at 10 uM after 48 hrs by sulforhodamine B assay relative to control; conditions: NCI60, 48 h, read-out: GI
How it was run: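 Single-dose NCI screen at 10 µM across the 60-line panel, 48 h exposure at 37 °C after a 24 h preincubation. Adherent cells were fixed with cold TCA and stained with 0.4% SRB, and absorbance was read at 515 nm. Inhibition % was taken as 100 minus growth %, and the mean across all lines was reported.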

PC-3 = assay: Cytotoxicity against human PC3 cells assessed as cell growth at 10 uM; conditions: read-out: Activity; how it was run: as §2
HT-29 = assay: Cytotoxicity against human HT-29 cells assessed as cell growth at 10 uM; conditions: read-out: Activity; how it was run: as §1
SF-295 = assay: Cytotoxicity against human SF295 cells assessed as cell growth at 10 uM; conditions: read-out: Activity; how it was run: as §2
UACC-257 = assay: Cytotoxicity against human UACC257 cells assessed as cell growth at 10 uM; conditions: read-out: Activity; how it was run: as §2
UO-31 = assay: Cytotoxicity against human UO31 cells assessed as cell growth at 10 uM; conditions: read-out: Activity; how it was run: as §2
M14 = assay: Cytotoxicity against human M14 cells assessed as cell growth at 10 uM; conditions: read-out: Activity; how it was run: as §2
SN12C = assay: Cytotoxicity against human SN12C cells assessed as cell growth at 10 uM; conditions: read-out: Activity; how it was run: as §2
K562 = assay: Cytotoxicity against human K562 cells assessed as cell growth at 10 uM; conditions: read-out: Activity; how it was run: as §1
NCI-H23 = assay: Cytotoxicity against human NCI-H23 cells assessed as cell growth at 10 uM; conditions: read-out: Activity; how it was run: as §2
HCC 2998 = assay: Cytotoxicity against human HCC2998 cells assessed as cell growth at 10 uM; conditions: read-out: Activity; how it was run: as §1
786-0 = assay: Cytotoxicity against human 786-0 cells assessed as cell growth at 10 uM; conditions: read-out: Activity; how it was run: as §1
UACC-62 = assay: Cytotoxicity against human UACC62 cells assessed as cell growth at 10 uM; conditions: read-out: Activity; how it was run: as §2
[2] = Cytotoxicity against human Hs 578T cells assessed as cell growth at 10 uM; conditions: read-out: Activity; how it was run: as §1
A549 = assay: Cytotoxicity against human A549 cells assessed as cell growth at 10 uM; conditions: read-out: Activity; how it was run: as §1
RXF 393 = assay: Cytotoxicity against human RXF393 cells assessed as cell growth at 10 uM; conditions: read-out: Activity; how it was run: as §2
HL-60(TB) = assay: Cytotoxicity against human HL-60(TB) cells assessed as cell growth at 10 uM; conditions: read-out: Activity
How it was run: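 NCI 60-cell panel screen at a single concentration of 10 µM. Cells are grown in RPMI 1640 with 5% FBS and 2 mM L-glutamine and read by SRB protein staining at 515 nm. Percent growth is measured relative to time-zero and untreated controls; inhibition % is 100 minus growth %.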

NCI-H226 = assay: Cytotoxicity against human NCI-H226 cells assessed as cell growth at 10 uM; conditions: read-out: Activity; how it was run: as §2
A498 = assay: Cytotoxicity against human A498 cells assessed as cell growth at 10 uM; conditions: read-out: Activity; how it was run: as §1
MDA-MB-231 = assay: Cytotoxicity against human MDA-MB-231 cells assessed as cell growth at 10 uM; conditions: read-out: Activity; how it was run: as §2
NCI-H322M = assay: Cytotoxicity against human NCI-H322M cells assessed as cell growth at 10 uM; conditions: read-out: Activity; how it was run: as §2
SR = assay: Cytotoxicity against human SR cells assessed as cell growth at 10 uM; conditions: read-out: Activity; how it was run: as §2
SK-OV-3 = assay: Cytotoxicity against human SKOV3 cells assessed as cell growth at 10 uM; conditions: read-out: Activity; how it was run: as §2
SK-MEL-2 = assay: Cytotoxicity against human SK-MEL-2 cells assessed as cell growth at 10 uM; conditions: read-out: Activity; how it was run: as §2
[3] = Cytotoxicity against human […] cells assessed as cell growth at 10 uM; conditions: read-out: Activity; how it was run: as §2
T47D = assay: Cytotoxicity against human T47D cells assessed as cell growth at 10 uM; conditions: read-out: Activity; how it was run: as §2
CCRF-CEM = assay: Cytotoxicity against human CCRF-CEM cells assessed as cell growth at 10 uM; conditions: read-out: Activity; how it was run: as §1
NCI-H522 = assay: Cytotoxicity against human NCI-H522 cells assessed as cell growth at 10 uM; conditions: read-out: Activity; how it was run: as §2
MCF7 = assay: Cytotoxicity against human MCF7 cells assessed as cell growth at 10 uM; conditions: read-out: Activity; how it was run: as §2
DU-145 = assay: Cytotoxicity against human DU145 cells assessed as cell growth at 10 uM; conditions: read-out: Activity; how it was run: as §1
HCT-15 = assay: Cytotoxicity against human HCT15 cells assessed as cell growth at 10 uM; conditions: read-out: Activity; how it was run: as §1
SNB-19 = assay: Cytotoxicity against human SNB19 cells assessed as cell growth at 10 uM; conditions: read-out: Activity; how it was run: as §2
ACHN = assay: Cytotoxicity against human ACHN cells assessed as cell growth at 10 uM; conditions: read-out: Activity; how it was run: as §1
HOP-62 = assay: Cytotoxicity against human HOP62 cells assessed as cell growth at 10 uM; conditions: read-out: Activity; how it was run: as §1
Malme-3M = assay: Cytotoxicity against human MALME-3M cells assessed as cell growth at 10 uM; conditions: read-out: Activity; how it was run: as §2
SK-MEL-5 = assay: Cytotoxicity against human SK-MEL-5 cells assessed as cell growth at 10 uM; conditions: read-out: Activity; how it was run: as §2
COLO 205 = assay: Cytotoxicity against human COLO205 cells assessed as cell growth at 10 uM; conditions: read-out: Activity; how it was run: as §1
NCI/ADR-RES = assay: Cytotoxicity against human NCI/ADR-RES cells assessed as cell growth at 10 uM; conditions: read-out: Activity; how it was run: as §2
IGROV-1 = assay: Cytotoxicity against human IGROV1 cells assessed as cell growth at 10 uM; conditions: read-out: Activity; how it was run: as §1

SMILES: COc1cc(C)cc(-c2c(-c3ccnc(-c4cccc(NC(C)=O)c4)c3)cnn2CC#N)c1
- growth at 10 µM (HCT-116): 96.4%
- growth at 10 µM (OVCAR-4): 99.7%
- growth at 10 µM (U-251): 94.3%
- growth at 10 µM (OVCAR-5): 91.6%
- growth at 10 µM (NCI-H460): 107%
- growth at 10 µM (BT-549): 79.1%
- growth at 10 µM (MDA-MB-468): 82.8%
- growth at 10 µM (OVCAR-8): 88%
- growth at 10 µM (SF-539): 84.5%
- growth at 10 µM (KM12): 109%
- growth at 10 µM (CAKI-1): 77.3%
- growth at 10 µM (TK-10): 67.1%
- growth at 10 µM (MDA-MB-435): 99.6%
- growth at 10 µM (OVCAR-3): 109%
- growth at 10 µM (HOP-92): 79.6%
- growth at 10 µM (LOX IMVI): 97.5%
- growth at 10 µM (EKVX): 100%
- growth at 10 µM (MOLT-4): 82.8%
- growth at 10 µM (SW-620): 104%
- growth at 10 µM (SNB-75): 72.4%
- growth at 10 µM (SK-MEL-28): 104%
- growth at 10 µM (SF-268): 97.3%
- inhibition of growth at 10 µM [1]: 9.4%
- growth at 10 µM (PC-3): 85.8%
- growth at 10 µM (HT-29): 99.4%
- growth at 10 µM (SF-295): 102%
- growth at 10 µM (UACC-257): 89.8%
- growth at 10 µM (UO-31): 63.6%
- growth at 10 µM (M14): 96.3%
- growth at 10 µM (SN12C): 83%
- growth at 10 µM (K562): 86.4%
- growth at 10 µM (NCI-H23): 95.3%
- growth at 10 µM (HCC 2998): 101%
- growth at 10 µM (786-0): 84%
- growth at 10 µM (UACC-62): 81.6%
- growth at 10 µM [2]: 99%
- growth at 10 µM (A549): 86.7%
- growth at 10 µM (RXF 393): 81.5%
- growth at 10 µM (HL-60(TB)): 74.7%
- growth at 10 µM (NCI-H226): 93.1%
- growth at 10 µM (A498): 74.2%
- growth at 10 µM (MDA-MB-231): 86.5%
- growth at 10 µM (NCI-H322M): 96.9%
- growth at 10 µM (SR): 80.9%
- growth at 10 µM (SK-OV-3): 93.3%
- growth at 10 µM (SK-MEL-2): 92.1%
- growth at 10 µM [3]: 79.9%
- growth at 10 µM (T47D): 79.3%
- growth at 10 µM (CCRF-CEM): 88.9%
- growth at 10 µM (NCI-H522): 82.5%
- growth at 10 µM (MCF7): 85%
- growth at 10 µM (DU-145): 105%
- growth at 10 µM (HCT-15): 94.5%
- growth at 10 µM (SNB-19): 89.6%
- growth at 10 µM (ACHN): 86%
- growth at 10 µM (HOP-62): 98.9%
- growth at 10 µM (Malme-3M): 108%
- growth at 10 µM (SK-MEL-5): 86.9%
- growth at 10 µM (COLO 205): 93.5%
- growth at 10 µM (NCI/ADR-RES): 87.3%
- growth at 10 µM (IGROV-1): 98.4%

— ChEMBL document CHEMBL1165950, “Design and synthesis of new potent anticancer pyrazoles with high FLT3 kinase inhibitory selectivity” (Bioorg Med Chem, 2010)
